Screening results (PubChem)
SDO1 yeast rescue: compounds rescuing growth of sdo1-depleted yeast, bone marrow failure model; z-score at 10 µM; S. cerevisiae sdo1-depleted JHY4D growth rescue, OD600 30 h; hits give high values; pdr5 snq2 efflux-pump mutant strain; 140,000 tested, 0.21% active;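 active = z-score above 3 at both the 24 hr and the 30 hr optical density reads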;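 note: z-score against mean and SD of all compound wells on the same plate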
ABCG2 block: blocks JC-1 efflux by human ABCG2 transporter; IgMXP3 cells, flow cytometry; inhibition, % at 6.6 µM; 190,000 tested, 0.1% active;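 active = inhibition above 80%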;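 note: 0% = DMSO and 100% = nicardipine control wells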
Target sequence (Q9UNQ0 whole entry, looked up): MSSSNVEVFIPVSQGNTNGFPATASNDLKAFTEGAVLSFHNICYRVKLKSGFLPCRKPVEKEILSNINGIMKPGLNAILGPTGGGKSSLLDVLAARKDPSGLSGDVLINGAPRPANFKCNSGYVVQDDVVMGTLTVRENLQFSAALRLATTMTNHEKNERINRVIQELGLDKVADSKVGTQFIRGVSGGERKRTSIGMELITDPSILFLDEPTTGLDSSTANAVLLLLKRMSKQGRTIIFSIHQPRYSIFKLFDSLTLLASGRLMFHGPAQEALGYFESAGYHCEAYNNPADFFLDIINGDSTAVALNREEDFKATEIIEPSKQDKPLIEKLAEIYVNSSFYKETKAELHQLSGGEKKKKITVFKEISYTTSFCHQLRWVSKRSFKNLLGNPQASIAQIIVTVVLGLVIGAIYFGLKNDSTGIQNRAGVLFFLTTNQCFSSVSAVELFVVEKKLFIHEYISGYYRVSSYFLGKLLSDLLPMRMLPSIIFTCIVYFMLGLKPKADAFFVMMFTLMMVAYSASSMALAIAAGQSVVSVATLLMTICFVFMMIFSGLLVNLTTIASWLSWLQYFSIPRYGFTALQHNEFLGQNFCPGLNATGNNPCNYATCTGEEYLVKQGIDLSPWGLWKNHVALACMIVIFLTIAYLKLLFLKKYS
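Test system: IgMXP3 (ABCG2) plus far-red-tagged CCRF-Adr (ABCB1) cells / Amount: 3 million cells/mL in well / Reagent: JC-1 transporter substrate / Timing: 10 min compound exposure, 25 °C / Signal: flow cytometry, 530 nm JC-1 signal / Read-out: percent efflux inhibition, scaled nicardipine 100% to DMSO 0% / Benchmarks: nicardipine as high control, DMSO as low control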
Autophagy mod: modulators of autophagy. MEF GFP-LC3 puncta imaging; test concentration mostly 10 µM. calls only at 10 µM (by protocol). 190,000 tested, 0.98% active;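 active = percentage of spot-positive cells more than 3 SD above its plate mean, without a fluorescence outlier flag or 80% toxicity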;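 note: spot-positive cell cutoff set from DMSO-treated cells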
ABCB1 inh: inhibitors of human ABCB1 transporter, ABCG2 counter-screen; 190,000 tested, 0.067% active; CCRF-Adr cells, JC-1 efflux, flow cytometry; inhibition, % at 6.6 µM; in the data active = inhibition above about 40%;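 note: 0% = vehicle and 100% = reference inhibitor; higher value means more JC-1 retained so stronger ABCB1 efflux block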
ROMK mod: human ROMK K+ channel modulation, primary screen; 130,000 tested, 2% active; Tet-inducible ROMK, thallium flux fluorescence; actives lie on both sides; P48048; B-score at 10 µM; AID 1918;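 active = signal ratio slope over the read window, or its plate-corrected B-score, at least 3 SD from the plate mean, either direction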;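 note: B-score of the F/F0 ratio slope over 7 to 12 s after thallium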
Ins promoter up: MIN6 insulin promoter up-regulation; z-score at 5 µM; MIN6 insulin promoter-GFP reporter, high-content imaging; hits give high values; 190,000 tested, 0.3% active;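 active = z-score above 3 at 5 µM with at least 500 cells counted in the well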
Starred values were filed as active, the others as inactive. A selection: hits, their analogues and other compounds. The true share with any hit is near 2.3%.

How did CC(=O)N/N=C/c1cc(C(C)C)cc(/C=N/NC(C)=O)c1O do in these assays?
ABCG2 block: 2; Autophagy mod: inactive; ABCB1 inh: 0; ROMK mod: -3.3*; Ins promoter up: 0.17

What do the screens show for `COc1ccc(-c2cc(C(F)(F)F)c(C#N)c(SCC(=O)Nc3ccc(C)cc3)n2)cc1`?
SDO1 yeast rescue: 0.05; ABCG2 block: 12; Autophagy mod: inactive; ABCB1 inh: 0; ROMK mod: 0.0019; Ins promoter up: 1.4

What do the screens show for `CCOC(=O)/C=C/COc1ccccc1[N+](=O)[O-]`?
ABCG2 block: 4; Autophagy mod: inactive; ABCB1 inh: 1; ROMK mod: 0.0064; Ins promoter up: -0.52

Results for Oc1ccccc1CNc1ccc2c(c1)OCCO2 ?
ABCG2 block: 5; Autophagy mod: inactive; ABCB1 inh: 0; ROMK mod: 0.36; Ins promoter up: -0.14

How did Cc1cccc2cc(C#N)c(SCc3nnc(-c4ccccc4[N+](=O)[O-])o3)nc12 do in these assays?
SDO1 yeast rescue: 0.41; ABCG2 block: 12; Autophagy mod: active; ABCB1 inh: 2; ROMK mod: -0.58; Ins promoter up: 0.3

How did O=C(O)c1cc(N2C(=O)CCC2=O)ccc1NCc1cccnc1 do in these assays?
Ins promoter up: -0.64

How did CCOC(=O)c1cc(-c2ccccc2)sc1NC(=S)Nc1cc(C)ccn1 do in these assays?
SDO1 yeast rescue: 0.95; ABCG2 block: -1; Autophagy mod: active; ABCB1 inh: -1; ROMK mod: -1.9; Ins promoter up: 0.24

What do the screens show for `COc1cccc(S(=O)(=O)NCc2ccc(C(=O)Nc3ccc(Cl)c(Cl)c3)cc2)c1`?
SDO1 yeast rescue: -1.8; ABCG2 block: 1; Autophagy mod: inactive; ABCB1 inh: 0; ROMK mod: 0.047; Ins promoter up: 3.1*

How did O=C(/C=C/c1cccs1)NC(=S)Nc1ccccc1 do in these assays?
ABCG2 block: 2; Autophagy mod: inactive; ABCB1 inh: 0; ROMK mod: 1.1; Ins promoter up: 0.11

What do the screens show for `Cc1cccc(NC(=O)c2cc3cc([N+](=O)[O-])ccc3s2)n1`?
ABCG2 block: 0; Autophagy mod: inactive; ABCB1 inh: 0; ROMK mod: 0.46; Ins promoter up: -0.09

What do the screens show for `N#Cc1ccccc1OCCOCCNC1CCCC1`?
SDO1 yeast rescue: 1.6; ABCG2 block: 0; Autophagy mod: inactive; ABCB1 inh: 0; ROMK mod: -0.062

What do the screens show for `CCOC(=O)c1c(NC(=O)CSc2nnc(-c3ccc(OC)cc3)o2)sc2c1CCC2`?
Autophagy mod: active; ROMK mod: 0.63

What do the screens show for `C/C(=N/NC(=O)c1cccs1)c1ccc(NC(=O)COc2ccc(Cl)cc2Cl)cc1`?
SDO1 yeast rescue: -0.47; ABCG2 block: 1; Autophagy mod: active; ABCB1 inh: 0; ROMK mod: 0.61; Ins promoter up: 0.8

How did CC(C)CNC(=O)Cn1c(=O)c2c(ncn2CC(C)C)n(Cc2ccccc2)c1=O do in these assays?
ABCG2 block: 2; Autophagy mod: active; ABCB1 inh: 0; ROMK mod: 0.055; Ins promoter up: -0.12

How did CCC(C)n1c(NC(=O)c2ccccc2)c(C#N)c2nc3ccccc3nc21 (stereo not drawn) do in these assays?
Autophagy mod: active

How did O=C(NC1=NCCS1)C1Cc2ccccc2CN1C(=O)c1ccccc1 (stereo not drawn) do in these assays?
SDO1 yeast rescue: 0.24; ABCG2 block: 1; Autophagy mod: inactive; ABCB1 inh: 0; Ins promoter up: 3.1*

What do the screens show for `CCN(CC)c1ccc2cc(-c3nnc(-c4ccccc4)o3)c(=O)oc2c1`?
SDO1 yeast rescue: -0.93; ABCG2 block: 0; Autophagy mod: inconclusive; ABCB1 inh: 34

What do the screens show for `O=C(Cn1c2ccccc2c(=O)c2ccccc21)N/N=C/c1cc([N+](=O)[O-])ccc1N1CCCCCC1`?
SDO1 yeast rescue: 1.1; ABCG2 block: 0; Autophagy mod: active; ABCB1 inh: 0; ROMK mod: -0.037; Ins promoter up: -0.35

What do the screens show for `Cc1ccc(-n2ncc(Br)c(Br)c2=O)cc1`?
ABCG2 block: 0; Autophagy mod: active; ABCB1 inh: 0; ROMK mod: -0.05; Ins promoter up: -5
